SMILES strings stand for the structures.

Assay [1] concerns the target Norepinephrine transporter (Rattus norvegicus, UniProt Q9WTR4). In words: Inhibition of binding of [3H]nisoxetine to (NET) norepinephrine transporter in rat striatum. Type of assay: tissue-based. The gist of the method:
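Radioligand displacement of [3H]nisoxetine labelling NET; other binding conditions are referred to earlier work. Values are means ± SEM of three independent experiments, each assayed in triplicate.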

The target of assay [2] is Sodium-dependent dopamine transporter (Rattus norvegicus, UniProt P23977). In words: Inhibition of binding of [3H]WIN-35 428 to (DAT) dopamine transporter in rat striatum. In kind it is tissue-based.
A further assay is filed under the species Rattus norvegicus. Description: Inhibition of [3H]DA dopamine (DA) reuptake activity. Type of assay: functional.
For assay [3], the target named is Sodium-dependent serotonin transporter (Rattus norvegicus, UniProt P31652). In words: Inhibition of binding of [3H]citalopram to (SERT) serotonin transporter in rat striatum. In kind it is tissue-based.
Chain of Sodium-dependent serotonin transporter (P31652 whole entry): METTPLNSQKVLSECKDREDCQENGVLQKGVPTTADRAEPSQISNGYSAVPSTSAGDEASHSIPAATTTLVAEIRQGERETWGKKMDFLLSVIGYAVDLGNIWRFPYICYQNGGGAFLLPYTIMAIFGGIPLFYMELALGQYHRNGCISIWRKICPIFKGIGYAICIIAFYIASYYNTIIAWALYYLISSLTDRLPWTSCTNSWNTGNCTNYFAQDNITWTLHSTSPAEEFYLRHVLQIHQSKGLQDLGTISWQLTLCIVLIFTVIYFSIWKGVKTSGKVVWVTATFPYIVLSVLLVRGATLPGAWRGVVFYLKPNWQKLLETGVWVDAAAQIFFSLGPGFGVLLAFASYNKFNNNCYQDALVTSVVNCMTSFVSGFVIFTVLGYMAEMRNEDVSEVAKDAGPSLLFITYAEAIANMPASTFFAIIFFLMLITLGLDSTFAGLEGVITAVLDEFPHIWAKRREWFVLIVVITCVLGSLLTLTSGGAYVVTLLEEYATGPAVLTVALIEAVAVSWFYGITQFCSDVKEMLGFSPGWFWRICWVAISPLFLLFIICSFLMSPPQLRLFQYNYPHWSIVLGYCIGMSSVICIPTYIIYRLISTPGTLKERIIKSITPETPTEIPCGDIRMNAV

Chain of Sodium-dependent dopamine transporter (P23977 whole entry): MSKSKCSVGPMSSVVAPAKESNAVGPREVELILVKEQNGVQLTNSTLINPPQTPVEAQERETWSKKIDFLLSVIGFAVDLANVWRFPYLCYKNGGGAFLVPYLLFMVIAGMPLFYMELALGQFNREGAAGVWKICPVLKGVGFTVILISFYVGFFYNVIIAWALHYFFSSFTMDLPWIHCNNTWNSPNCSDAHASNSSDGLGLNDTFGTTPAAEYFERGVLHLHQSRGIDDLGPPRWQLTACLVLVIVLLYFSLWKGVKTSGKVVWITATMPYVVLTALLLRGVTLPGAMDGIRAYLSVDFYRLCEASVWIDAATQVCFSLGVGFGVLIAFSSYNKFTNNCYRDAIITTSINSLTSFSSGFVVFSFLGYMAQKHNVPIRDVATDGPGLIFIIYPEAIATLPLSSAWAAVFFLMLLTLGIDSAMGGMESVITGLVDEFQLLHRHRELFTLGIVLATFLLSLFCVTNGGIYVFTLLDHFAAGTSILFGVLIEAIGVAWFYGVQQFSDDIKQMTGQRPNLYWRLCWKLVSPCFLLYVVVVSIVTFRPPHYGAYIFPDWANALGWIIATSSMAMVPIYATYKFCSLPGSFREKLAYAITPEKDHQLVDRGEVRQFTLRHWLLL
Chain of Norepinephrine transporter (Q9WTR4 whole entry): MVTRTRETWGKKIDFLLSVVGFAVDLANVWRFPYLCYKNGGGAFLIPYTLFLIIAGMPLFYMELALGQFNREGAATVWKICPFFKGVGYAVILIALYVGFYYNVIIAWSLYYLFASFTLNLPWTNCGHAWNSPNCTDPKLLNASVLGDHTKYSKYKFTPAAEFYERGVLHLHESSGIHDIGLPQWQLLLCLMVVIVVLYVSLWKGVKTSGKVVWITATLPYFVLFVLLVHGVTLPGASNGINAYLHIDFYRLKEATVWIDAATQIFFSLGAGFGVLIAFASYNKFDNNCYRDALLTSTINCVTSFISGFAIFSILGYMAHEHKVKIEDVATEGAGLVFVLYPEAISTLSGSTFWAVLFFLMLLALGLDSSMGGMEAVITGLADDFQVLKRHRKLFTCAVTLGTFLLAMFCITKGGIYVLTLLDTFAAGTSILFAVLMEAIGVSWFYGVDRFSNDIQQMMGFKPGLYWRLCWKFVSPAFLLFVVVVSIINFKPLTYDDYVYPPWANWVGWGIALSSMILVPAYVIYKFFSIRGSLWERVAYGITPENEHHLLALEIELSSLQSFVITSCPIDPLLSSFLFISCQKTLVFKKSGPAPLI

In the case of `Fc1ccc(CNC2CCC(C(c3ccccc3)c3ccccc3)NC2)cc1` (configuration not stated), the IC50 in assay [1] worked out at 1020 nM; in assay [2] it was 32.5 nM; in the assay filed under Rattus norvegicus it was 45.7 nM; in assay [3], 2220 nM.
In the case of `O=[N+]([O-])c1ccc(CNC2CCC(C(c3ccccc3)c3ccccc3)OC2)cc1` (racemic), the IC50 worked out at 38.3 nM in assay [2] and 102 nM in the assay filed under Rattus norvegicus.
Turning to `COc1ccc(CNC2CCC(C(c3ccccc3)c3ccccc3)OC2)cc1` (racemic), the IC50 in assay [2] came out at 84 nM; in the assay filed under Rattus norvegicus, 59.5 nM.
For `N#Cc1ccc(CNC2CCC(C(c3ccccc3)c3ccccc3)OC2)cc1` (racemic), the IC50 turned out to be 1580 nM in assay [1] and 863 nM in assay [3].
Take `Fc1ccc(CNC2CCC(C(c3ccccc3)c3ccccc3)OC2)cc1` (racemic): the IC50 in assay [1] came to 232 nM; in assay [2], 163 nM; in the assay filed under Rattus norvegicus, 156 nM; in assay [3], 1860 nM.
For the molecule `Fc1ccc(CNC2CCC(C(c3ccccc3)c3ccccc3)OC2)cc1` (single isomer, unassigned), the IC50 in assay [1] is 12700 nM; in assay [2], 313 nM; in assay [3], 8410 nM.

For the origin of these results see ChEMBL document CHEMBL1144974, “Design, synthesis, and activity of novel cis- and trans-3,6-disubstituted pyran biomimetics of 3,6-disubstituted piperidine as potential ligands for the dopamine transporter” (Bioorg Med Chem Lett, 2003).
